# Experimental data pooled from the literature.
# Lines come from different studies, so protocols differ.
# RIPK1: Receptor-interacting serine/threonine-protein kinase 1 (RIPK1, Homo sapiens, UniProt Q13546)
# Maoa: Amine oxidase [flavin-containing] A (Maoa, Rattus norvegicus, UniProt P21396)
# PADI3: Protein-arginine deiminase type-3 (PADI3, Homo sapiens, UniProt Q9ULW8)
# AMY2: Pancreatic alpha-amylase (AMY2, Sus scrofa, UniProt P00690)
# GAK: Cyclin-G-associated kinase (GAK, Homo sapiens, UniProt O14976)
# KRAS G12C: GTPase KRas (KRAS, Homo sapiens, UniProt P01116, G12C)
SMILES,target,test,setting,quantity,result
Cc1ccc(C(=O)Nc2ccc(CN3CCN(C)CC3)c(C(F)(F)F)c2)cc1C#Cc1cnc2cccnn12,RIPK1,"enzyme activity, inhibitor",23.5 nM,remaining activity,86%
NCc1ccc(F)cc1,Maoa,"enzyme activity, substrate",pH 7.5,Km,174 µM
CC(C)(C)n1nnc([C@H](CCCNC(=N)CF)NC(=O)c2ccccc2C(=O)O)n1,PADI3,"enzyme activity, inhibitor",,kinact/KI,261 M⁻¹ s⁻¹
Cc1cccc(N(O)N=Nc2ccc(S(=O)(=O)Nc3nccs3)cc2)c1,AMY2,"enzyme activity, inhibitor",60 µg/mL,inhibition,21.1%
CCCOc1ccc(OC)c(F)c1C(=O)c1ccc(C(=O)N[C@@H]2CNC[C@H]2NC(=O)c2ccc3[nH]ncc3c2)cc1,"Serine/threonine-protein kinase MRCK beta (CDC42BPB, Homo sapiens, UniProt Q9Y5S2)","enzyme activity, inhibitor",0.5 µM,remaining activity,9%
COc1cc(Cl)c(C(=O)N[C@@H](CN[C@H]2CC[C@@H](N)CC2)Cc2ccc(C#N)cc2)cc1-c1ccc(CN[C@H](C)c2ccc(C)cc2)o1,RIPK1,"enzyme activity, inhibitor",1 µM,remaining activity,96%
COc1cc(Nc2ccnc3cc(C#N)ccc23)cc(OC)c1OC,GAK,"thermal stability, DSF",10 µM,ΔTm,5.3 °C
CCCN(O)N=Nc1ccc(S(=O)(=O)Nc2onc(C)c2C)cc1,AMY2,"enzyme activity, inhibitor",20 µg/mL,inhibition,26.3%
CN1CCC2(CC1)NC(=O)c1c(c3ccc(Cl)c(Cl)c3n1C)C2C#N (racemic),"Serine/threonine-protein kinase DCLK1 (DCLK1, Homo sapiens, UniProt O15075)","thermal stability, DSF",10 µM,ΔTm,-0.1 °C
Cc1cc(NS(=O)(=O)c2ccc(N=NN(C)O)cc2)no1,AMY2,"enzyme activity, inhibitor",20 µg/mL,inhibition,10.5%
Nc1ncnc2occ(-c3ccc(NC(=O)Nc4cc(C(F)(F)F)ccc4F)cc3)c12,GAK,"cell-free assay, inhibitor",20 µM,remaining signal,41%
N=C(CF)NCCC[C@H](NC(=O)c1ccccc1)c1nn[nH]n1,PADI3,"enzyme activity, inhibitor",,kinact/KI,7.25 M⁻¹ s⁻¹
FC(F)(F)c1ccc2nccc(Nc3ccc4c(c3)OCCO4)c2c1,GAK,"thermal stability, DSF",10 µM,ΔTm,1.5 °C
COc1cc(C=CC(=O)CC(c2ccc([N+](=O)[O-])cc2)n2ccnc2)ccc1O (stereo not shown),AMY2,"enzyme activity, inhibitor, absorbance",2.5 µg/mL,inhibition,62.6%
Cc1noc(NS(=O)(=O)c2ccc(N=NN(C)O)cc2)c1C,AMY2,"enzyme activity, inhibitor",20 µg/mL,inhibition,21.1%
N=C(CCl)NCCC[C@H](NC(=O)c1ccccc1C(=O)O)c1nn[nH]n1,PADI3,"enzyme activity, inhibitor",,kinact/KI,207 M⁻¹ s⁻¹
N#Cc1ccccc1Nc1ccnc2ccc(C(F)(F)F)cc12,GAK,"thermal stability, DSF",10 µM,ΔTm,0.6 °C
CC(C)(C)n1nnc([C@H](CCCNC(=N)CF)NC(=O)c2ccccc2)n1,PADI3,"enzyme activity, inhibitor",,kinact/KI,8.67 M⁻¹ s⁻¹
C[C@H]1O[C@H](O[C@H]2[C@H](O)[C@@H](O)[C@@H](O[C@H]3[C@H](O)[C@@H](O)C(O)O[C@@H]3CO)O[C@@H]2CO)[C@H](O)[C@@H](O)[C@@H]1N[C@H]1C=C(CO)[C@@H](O)[C@H](O)[C@H]1O (stereo partly shown),AMY2,"enzyme activity, inhibitor",10 µg/mL,inhibition,23.1%
FC(F)(F)c1cccc(Nc2ccnc3ccc(C(F)(F)F)cc23)c1,GAK,"thermal stability, DSF",10 µM,ΔTm,1.3 °C
COc1ccc(CN)cc1,Maoa,"enzyme activity, substrate",pH 7.5,Km,80 µM
C=CC(=O)N1CCN(c2cccc(-c3noc([C@@]4(C)CCCc5sc(N)c(C#N)c54)n3)c2)CC1,KRAS G12C,"cell-free assay, inhibitor",,kinact,8.33e-05 s⁻¹
COc1cc(C=Cc2cc(-c3ccc(N(C)C)cc3)nc(O)n2)ccc1O,AMY2,"enzyme activity, inhibitor, absorbance",10 µg/mL,inhibition,82.6%
COc1cc(Nc2ncnc3ccc(C(F)(F)F)cc23)cc(OC)c1,GAK,"thermal stability, DSF",10 µM,ΔTm,0.7 °C
FC(F)(F)Oc1cccc(-c2cnc3ccc(-c4ccncc4)nn23)c1,"Eukaryotic translation initiation factor 2-alpha kinase 3 (EIF2AK3, Homo sapiens, UniProt Q9NZJ5)","enzyme activity, inhibitor, radiometric",5 µM,activity vs control,67%
CS(=O)(=O)c1cccc(Nc2ccnc3ccc(C(F)(F)F)cc23)c1,GAK,"thermal stability, DSF",10 µM,ΔTm,0.3 °C
CC/C(=N\NC(=O)NCc1cccc(O)c1)c1ccc(O)c(C)c1O,"Fibroblast growth factor receptor 3 (FGFR3, Homo sapiens, UniProt P22607, K650E)","enzyme activity, inhibitor",0.1 µM,inhibition,1.3%
C=CC(=O)Nc1cccc(-c2noc([C@@]3(C)CCCc4sc(N)c(C#N)c43)n2)c1,KRAS G12C,cell-free assay,,kinact,0.000185 s⁻¹
CCCN(O)N=Nc1ccc(S(=O)(=O)Nc2cc(C)on2)cc1,AMY2,"enzyme activity, inhibitor",60 µg/mL,inhibition,21.1%
COc1cc(Nc2ccnc3ccccc23)cc(OC)c1OC,GAK,"thermal stability, DSF",10 µM,ΔTm,4.4 °C
N=C(CF)NCCC[C@H](NC(=O)c1ccc(-c2ccccc2)cc1)c1nn[nH]n1,PADI3,"enzyme activity, inhibitor",,kinact/KI,5.08 M⁻¹ s⁻¹
O=S(=O)(Nc1nccs1)c1ccc(N=NN(O)c2ccccc2)cc1,AMY2,"enzyme activity, inhibitor",60 µg/mL,inhibition,15.8%
COc1cc(C=CC(=O)CC(c2ccc(N(C)C)cc2)n2ccnc2)ccc1O (stereo not shown),AMY2,"enzyme activity, inhibitor, absorbance",2.5 µg/mL,inhibition,67.3%
C[C@@H]1CN(c2ccc3ncc(-c4ccc5[nH]nc(C6CC6)c5c4)n3n2)C[C@H](C)O1,"Cyclin-dependent kinase 19 (CDK19, Homo sapiens, UniProt Q9BWU1)","binding, competition with immobilised ligand",50 nM,remaining binding,90%
Cc1ccc(C(=O)NCc2ccsc2)cc1C#Cc1cn(C(C)C)c2ncnc(N)c12,RIPK1,"enzyme activity, inhibitor",1 µM,activity vs control,30%
CCN(O)N=Nc1ccc(S(=O)(=O)Nc2cc(C)on2)cc1,AMY2,"enzyme activity, inhibitor",120 µg/mL,inhibition,42.1%
O=C1O[C@H]2[C@@H]3OC(=O)c4cc(O)c(O)c(O)c4-c4c(O)c(O)c5oc(=O)c6c(c(O)c(O)c7oc(=O)c4c5c76)-c4c(cc(O)c(O)c4O)C(=O)OC[C@H]3OC(O)[C@@H]2OC(=O)c2cc(O)c(O)c(O)c2-c2c1cc(O)c(O)c2O (mixture of isomers),"Genome polyprotein, protease (Hepatitis C virus genotype 1b, UniProt Q9WMX2)","enzyme activity, inhibitor, fluorescence",,IC90,~2500 nM
C=CC(=O)Nc1ccc(-c2noc([C@@]3(C)CCCc4sc(N)c(C#N)c43)n2)cc1,KRAS G12C,"cell-free assay, inhibitor",,kinact,0.000194 s⁻¹
CC(C)(C)n1nnc([C@H](CCCNC(=N)CCl)NC(=O)c2ccccc2)n1,PADI3,"enzyme activity, inhibitor",,kinact/KI,7.67 M⁻¹ s⁻¹
COc1ccc(Nc2ncnc3ccc(C(F)(F)F)cc23)cc1,GAK,"thermal stability, DSF",10 µM,ΔTm,0.3 °C
